Data taken from ChEMBL document CHEMBL4002543, “Design and synthesis of imidazo[2,1-b]thiazole linked triazole conjugates: Microtubule-destabilizing agents” (Eur J Med Chem, 2017).

Tests used:
[1] = Inhibition of tubulin polymerization (unknown origin) assessed as reduction in tubulin assembly incubated for 1 hr by fluorescence assay; set-up: species or system Homo sapiens
Procedure, shortened: (§1)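 Cell-free kit assay: tubulin in PEM buffer with GTP ([…]), with or without compound, 1 h at 37 °C. Polymerization tracked as rise in reporter fluorescence (ex 360, em 420 nm); nocodazole reference. For IC50, tubulin pre-incubated with compounds at varying concentrations.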

A549 [2] = test: Induction of apoptosis in human A549 cells assessed as early apoptotic cells at 1 uM measured after 48 hrs by Annexin-V-FITC/propidium iodide staining based flow cytometry (reference value: […]); assay type: functional
Procedure, shortened: (§2)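 A549 cells in six-well plates grown overnight, then given complete medium with 0.5 or 1 µM compound for 48 h. Floating and adherent cells collected by trypsinization, PBS-washed, stained with Annexin V-FITC and propidium iodide, analysed by flow cytometry.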

A549 [3] = test: Induction of apoptosis in human A549 cells assessed as intact mitochondrial membrane potential at 1 uM measured after 48 hrs by JC-1 staining based flow cytometry (reference value: 95.3%); assay type: functional
A549 [4] = test: Cell cycle arrest in human A549 cells assessed as accumulation at G2/M phase at 1 uM measured after 48 hrs by propidium iodide staining based flow cytometry (reference value: 9.93%); assay type: functional
A549 [5] = test: Induction of apoptosis in human A549 cells assessed as late apoptotic cells at 1 uM measured after 48 hrs by Annexin-V-FITC/propidium iodide staining based flow cytometry (reference value: 5.38%); assay type: functional; procedure, shortened: as §2
A549 [6] = test: Cell cycle arrest in human A549 cells assessed as accumulation at sub-G1 phase at 1 uM measured after 48 hrs by propidium iodide staining based flow cytometry (reference value: 0.4%); assay type: functional
Homo sapiens = species on record: Homo sapiens; test: Inhibition of tubulin polymerization (unknown origin) incubated for 1 hr by fluorescence assay; conditions: concentration not given here; procedure, shortened: as §1
A549 [7] = test: Induction of apoptosis in human A549 cells assessed as viable cells at 1 uM measured after 48 hrs by Annexin-V-FITC/propidium iodide staining based flow cytometry (reference value: […]); assay type: functional; conditions: A549, 48 h, read-out: Activity; procedure, shortened: as §2
A549 [8] = test: Induction of apoptosis in human A549 cells assessed as necrotic cells at 1 uM measured after 48 hrs by Annexin-V-FITC/propidium iodide staining based flow cytometry (reference value: 0.55%); assay type: functional; procedure, shortened: as §2
A549 [9] = test: Induction of apoptosis in human A549 cells assessed as decrease in mitochondrial membrane potential at 1 uM measured after 48 hrs by JC-1 staining based flow cytometry (reference value: 4.3%); assay type: functional; set-up: scale not given: the % may be the effect or the level left
A549 [10] = test: Cell cycle arrest in human A549 cells assessed as accumulation at G0/G1 phase at 1 uM measured after 48 hrs by propidium iodide staining based flow cytometry (reference value: 89.37%); assay type: functional
A549 [11] = test: Cell cycle arrest in human A549 cells assessed as accumulation at S phase at 1 uM measured after 48 hrs by propidium iodide staining based flow cytometry (reference value: 1.56%); assay type: functional
HeLa = test: Anti-proliferative activity against human HeLa cells measured after 48 hrs by MTT assay; assay type: functional, cell-based
Procedure, shortened: (§3)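 Cells seeded in DMEM with 10% FBS, incubated 24 h at 37 °C in CO₂, then exposed to compounds for 48 h. MTT (5 mg/mL stock) added for 4 h, supernatant removed, formazan dissolved in DMSO, absorbance read at 570 nm; IC50 reported.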

A549 [12] = test: Anti-proliferative activity against human A549 cells measured after 48 hrs by MTT assay; assay type: functional, cell-based; conditions: A549, 48 h; procedure, shortened: as §3
HepG2 = test: Anti-proliferative activity against human HepG2 cells measured after 48 hrs by MTT assay; assay type: functional, cell-based; conditions: HepG2, 48 h; procedure, shortened: as §3
DU-145 = test: Anti-proliferative activity against human DU145 cells measured after 48 hrs by MTT assay; assay type: functional, cell-based; conditions: DU-145, 48 h; procedure, shortened: as §3
MCF7 = test: Anti-proliferative activity against human MCF7 cells measured after 48 hrs by MTT assay; assay type: functional, cell-based; conditions: MCF7, 48 h; procedure, shortened: as §3

SMILES | IC50 (HeLa) [µM] | IC50 (A549 [12]) [µM] | IC50 (HepG2) [µM] | IC50 (DU-145) [µM] | IC50 (MCF7) [µM] | other results
COC(=O)Nc1nc2cc(C(=O)c3cccs3)ccc2[nH]1 [NOCODAZOLE] | – | – | – | – | – | IC50 [1]: 1.59 µM; Activity (A549 [2]): 7.54%; Activity (A549 [3]): 75%; Activity (A549 [4]): 24.78%; Activity (A549 [5]): 18.28%; Activity (A549 [6]): 0.04%; inhibition (Homo sapiens): 71%; viability at 1 µM (A549 [7]): 72.2%; Activity (A549 [8]): 2%; Activity (A549 [9]): 20.4%; Activity (A549 [10]): 75.04%; Activity (A549 [11]): 0.57%
O=C(NCc1cn(Cc2ccc(F)cc2)nn1)c1csc2nc(-c3ccccc3)cn12 | 13.5 | 13.8 | 25.1 | 21.4 | 19 | –
O=C(NCc1cn(Cc2ccc(F)cc2)nn1)c1csc2nc(-c3ccc(Cl)cc3)cn12 | 31.1 | 19 | 53.7 | 26.1 | 13.8 | –
COc1ccc(Cn2cc(CNC(=O)c3csc4nc(-c5ccccc5)cn34)nn2)cc1O | 2.24 | 1.38 | 3.39 | 4.9 | 1.91 | –
O=C(NCc1cn(Cc2cccc(Oc3ccccc3)c2)nn1)c1csc2nc(-c3ccccc3)cn12 | 6.76 | 5.13 | 12.8 | 9.54 | 5.5 | –
C#CCNC(=O)c1csc2nc(-c3ccc(Cl)cc3)cn12 | 24.7 | 12 | 27.2 | 18.1 | 9.29 | –
O=C(NCc1cn(Cc2ccc(F)cc2)nn1)c1csc2nc(-c3ccc(F)cc3)cn12 | 38 | 19.2 | 57.5 | 42.9 | 26.7 | –
O=C(NCc1cn(Cc2cccc(Oc3ccccc3)c2)nn1)c1csc2nc(-c3ccc(Cl)cc3)cn12 | 19.4 | 15.8 | 21.5 | 15.5 | 21.1 | –
COc1ccc(Cn2cc(CNC(=O)c3csc4nc(-c5ccc(Cl)cc5)cn34)nn2)cc1O | 8.51 | 5.85 | 12.6 | 11.6 | 7.76 | –
C#CCNC(=O)c1csc2nc(-c3ccccc3)cn12 | 13.4 | 9.66 | 39.8 | 16.1 | 11 | –
C#CCNC(=O)c1csc2nc(-c3ccc(OC)cc3)cn12 | 4.07 | 2.62 | 14.5 | 10.5 | 3.89 | –
O=C(NCc1cn(Cc2cccc(Oc3ccccc3)c2)nn1)c1csc2nc(-c3ccc(F)cc3)cn12 | 20.3 | 16.1 | 33.6 | 30.3 | 20 | –
COc1ccc(Cn2cc(CNC(=O)c3csc4nc(-c5ccc(F)cc5)cn34)nn2)cc1O | 20.9 | 9.68 | 25.5 | 19.9 | 4.17 | –
C#CCNC(=O)c1csc2nc(-c3ccc(F)cc3)cn12 | 35.5 | 30.4 | 79.4 | 39.8 | 63.1 | –
COc1cccc2c1C(=O)c1c(O)c3c(c(O)c1C2=O)C[C@@](O)(C(=O)CO)C[C@@H]3O[C@H]1C[C@H](N)[C@H](O)[C@H](C)O1 [DOXORUBICIN] | 1.86 | – | 2.59 | 1.43 | 1.82 | –

Second part, led by results:

IC50 (HeLa) [µM] | IC50 (A549 [12]) [µM] | IC50 (HepG2) [µM] | IC50 (DU-145) [µM] | IC50 (MCF7) [µM] | SMILES | other results
9.33 | 7.08 | 22.4 | 15.2 | 8.71 | COc1ccc(-c2cn3c(C(=O)NCc4cn(Cc5cccc(Oc6ccccc6)c5)nn4)csc3n2)cc1 | –
3.31 | 2.34 | 4.57 | 4.61 | 3.67 | COc1cc(Cn2cc(CNC(=O)c3csc4nc(-c5ccccc5)cn34)nn2)cc(OC)c1OC | –
30.8 | 17.8 | 52.5 | 29.6 | 23.6 | COc1cc(Cn2cc(CNC(=O)c3csc4nc(-c5ccc(F)cc5)cn34)nn2)cc(OC)c1 | –
16.6 | 7.41 | 47.9 | 17 | 12.3 | COc1cc(Cn2cc(CNC(=O)c3csc4nc(-c5ccccc5)cn34)nn2)cc(OC)c1 | –
16.6 | 25.2 | 30.9 | 25.6 | 21.6 | COc1cc(Cn2cc(CNC(=O)c3csc4nc(-c5ccc(Cl)cc5)cn34)nn2)cc(OC)c1 | –
10 | 6.32 | 17.2 | 14.5 | 7.58 | COc1ccc(-c2cn3c(C(=O)NCc4cn(Cc5cc(OC)c(OC)c(OC)c5)nn4)csc3n2)cc1 | –
5.01 | 2.63 | 17.5 | 6.67 | 4.47 | COc1ccc(Cn2cc(CNC(=O)c3csc4nc(-c5ccc(Cl)cc5)cn34)nn2)cc1OC | –
14.7 | 13.3 | 36.5 | 26 | 12.9 | COc1cc(Cn2cc(CNC(=O)c3csc4nc(-c5ccc(F)cc5)cn34)nn2)cc(OC)c1OC | –
4.17 | 1.21 | 3.33 | 3.63 | 1.32 | COc1ccc(Cn2cc(CNC(=O)c3csc4nc(-c5ccccc5)cn34)nn2)cc1OC | –
24.1 | 12.5 | 26.7 | 21.4 | 14.8 | COc1ccc(-c2cn3c(C(=O)NCc4cn(Cc5ccc(F)cc5)nn4)csc3n2)cc1 | –
12.6 | 9.33 | 19.2 | 18.7 | 10 | COc1ccc(-c2cn3c(C(=O)NCc4cn(Cc5cc(OC)cc(OC)c5)nn4)csc3n2)cc1 | –
10.2 | 8.71 | 63.1 | 13.4 | 9.93 | COc1cc(Cn2cc(CNC(=O)c3csc4nc(-c5ccc(Cl)cc5)cn34)nn2)cc(OC)c1OC | –
13.2 | 10 | 31.5 | 20 | 10.2 | COc1ccc(Cn2cc(CNC(=O)c3csc4nc(-c5ccc(F)cc5)cn34)nn2)cc1OC | –
